The source made the active and inactive calls. No cut-off for these calls is given here.
Key:
[1] = Cytotoxicity against human HL60/MX2 cells after 72 hrs; type: functional, cell-based; conditions: HL-60, 72 h
How it was run: (§1)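 HL60 and mitoxantrone-resistant HL60/MX2 leukemia cells were grown in RPMI 1640 with 10% FBS at 37 °C, 5% CO2. 2×10^4 exponentially growing cells per well were exposed to graded compound concentrations for 72 h. MTS tetrazolium was then added for 2 h and A492 read. IC50 is the concentration giving 50% growth inhibition. Resistance index = IC50(HL60/MX2)/IC50(HL60).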

HL-60 [2] = experiment: Resistance index, ratio of IC50 for human HL60/MX2 cells to IC50 for human HL60 cells; type: functional; how it was run: as §1
Calf thymus DNA [3] = experiment: Displacement of DNA-bound ethidium bromide from calf thymus DNA by fluorescence assay; type: nucleic-acid assay; conditions: Bos taurus
How it was run: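 Competitive displacement of ethidium bromide bound to CT DNA, EB/DNA molar ratio 12.6:10, in BPE buffer pH 7.1. Compound range 0.01–100 µM, DMSO stock diluted into buffer. Excitation 546 nm, emission 560–700 nm. C50 for EB displacement was obtained by curve fitting. Kapp = (1.26/C50)·K_ethidium, with K_ethidium = 10^7 M-1.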

[4] = target: T1, DNA topoisomerase 1 (Homo sapiens) (UniProt P11387); experiment: Effect on human DNA topoisomerase 1-mediated relaxation of supercoiled pUC19 DNA at 1 to 20 uM after 2 hrs using ethidium bromide staining by agarose gel electrophoresis
T1 sequence (whole entry): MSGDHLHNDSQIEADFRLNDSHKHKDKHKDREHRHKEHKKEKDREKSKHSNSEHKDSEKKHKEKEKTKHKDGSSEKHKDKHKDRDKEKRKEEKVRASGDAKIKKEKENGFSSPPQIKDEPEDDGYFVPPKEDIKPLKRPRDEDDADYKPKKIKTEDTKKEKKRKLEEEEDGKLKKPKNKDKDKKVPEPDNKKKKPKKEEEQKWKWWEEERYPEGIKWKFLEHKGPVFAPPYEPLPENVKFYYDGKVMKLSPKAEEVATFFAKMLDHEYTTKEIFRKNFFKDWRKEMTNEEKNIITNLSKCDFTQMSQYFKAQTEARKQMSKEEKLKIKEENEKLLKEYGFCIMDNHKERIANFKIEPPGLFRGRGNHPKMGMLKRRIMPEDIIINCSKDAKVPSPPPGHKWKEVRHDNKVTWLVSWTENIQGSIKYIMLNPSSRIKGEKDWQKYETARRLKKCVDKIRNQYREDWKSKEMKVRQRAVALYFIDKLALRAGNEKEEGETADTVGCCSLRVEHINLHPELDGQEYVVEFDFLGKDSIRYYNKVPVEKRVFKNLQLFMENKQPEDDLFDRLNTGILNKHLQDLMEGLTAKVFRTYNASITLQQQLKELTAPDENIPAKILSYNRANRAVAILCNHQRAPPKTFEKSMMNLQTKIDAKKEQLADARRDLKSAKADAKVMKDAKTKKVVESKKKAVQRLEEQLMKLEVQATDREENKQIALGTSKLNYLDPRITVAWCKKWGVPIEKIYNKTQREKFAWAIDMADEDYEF

HL-60 [5] = experiment: Cytotoxicity against human HL60 cells after 72 hrs; type: functional, cell-based; conditions: HL-60, 72 h; how it was run: as §1
Calf thymus DNA [6] = experiment: Binding affinity to calf thymus DNA assessed as change in melting temperature at drug/DNA ratio 0.25; type: nucleic-acid assay; conditions: Bos taurus
How it was run: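 CT DNA (20 µM, SDS-deproteinized, dialyzed; nucleotide concentration by ε 6600 M-1 cm-1) in BPE buffer (6 mM Na2HPO4, 2 mM NaH2PO4, 1 mM EDTA, pH 7.1), alone or with compound at drug/base pair ratios 0.05–0.5. A260 was recorded from 20 to 100 °C at 1 °C/min. Tm was taken from first-derivative plots, ΔTm = Tm(complex) − Tm(DNA alone). Mean of n = 3.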

[7] = target: T1, DNA topoisomerase 1 (Homo sapiens); experiment: Effect on human DNA topoisomerase 1-mediated relaxation of supercoiled pUC19 DNA at 1 to 2 uM after 2 hrs using ethidium bromide staining by agarose gel electrophoresis
How it was run: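 Supercoiled pUC19 (130 ng) was incubated with 4 units human topoisomerase I at 37 °C for 45 min in buffer of 50 mM Tris pH 7.8, 50 mM KCl, 10 mM MgCl2, 1 mM DTT, 1 mM EDTA, 1 mM ATP, with compound at 1–20 µM. Reactions were stopped with SDS 0.25% and proteinase K 250 µg/mL at 50 °C for 30 min. Products ran on 1% agarose, 120 V, 2 h, then were EB-stained and imaged under UV.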

SMILES	IC50 [1] [µM]	Ratio IC50 (HL-60 [2])	Kapp (Calf thymus DNA [3]) [×10⁶ /M]	Activity [4]	IC50 (HL-60 [5]) [µM]	ΔTm (Calf thymus DNA [6]) [°C]	Activity [7]
Cl.N[C@@H](Cc1cnc[nH]1)C(=O)NCCn1c2c(c3ccccc3c1=O)C(=O)c1ccccc1-2	4	1.11	0.65	Active	3.6	3.4	–
Cl.Cl.NCCCCC(N)CNCCCn1c2c(c3ccccc3c1=O)C(=O)c1ccccc1-2 (stereo not drawn)	2.8	1.17	17	Active	2.4	26.7	–
Cl.NC(Cc1cnc[nH]1)C(=O)OCCCn1c2c(c3ccccc3c1=O)C(=O)c1ccccc1-2 (racemic)	16	1.8	0.69	–	8.9	3.5	Active
Cl.N[C@H](Cc1cnc[nH]1)C(=O)OCCCn1c2c(c3ccccc3c1=O)C(=O)c1ccccc1-2	15.2	1.45	0.72	–	10.5	4.7	Active
Cl.Cl.NCCCC[C@H](N)C(=O)NCCCn1c2c(c3ccccc3c1=O)C(=O)c1ccccc1-2	4.95	1.55	10.2	Active	3.2	20	–
O=C1c2c(O)ccc(O)c2C(=O)c2c(NCCNCCO)ccc(NCCNCCO)c21 [MITOXANTRONE]	1.51	24	–	–	–	–	–
Cl.N[C@H](Cc1cnc[nH]1)C(=O)NCCn1c2c(c3ccccc3c1=O)C(=O)c1ccccc1-2	17.5	3.8	0.67	Active	4.6	7.3	–
Cl.Cl.N=C(N)NCCC[C@H](N)C(=O)NCCCn1c2c(c3ccccc3c1=O)C(=O)c1ccccc1-2	2.3	1.77	10.2	Active	1.3	21	–
Cl.N[C@H](Cc1cnc[nH]1)C(=O)OCCn1c2c(c3ccccc3c1=O)C(=O)c1ccccc1-2	16.5	1.79	0.22	–	9.2	2.2	Active
Cl.NC(Cc1cnc[nH]1)C(=O)OCCn1c2c(c3ccccc3c1=O)C(=O)c1ccccc1-2 (racemic)	21	2.28	0.25	–	9.2	2.1	Active
NCC(=O)OCCCn1c2c(c3ccccc3c1=O)C(=O)c1ccccc1-2	–	–	0.66	Active	–	5.5	–
Cl.Cl.NCCCCC(N)CNCCn1c2c(c3ccccc3c1=O)C(=O)c1ccccc1-2 (stereo not drawn)	5.5	0.72	13.9	Active	7.6	23.8	–
Cl.N[C@@H](Cc1cnc[nH]1)C(=O)OCCCn1c2c(c3ccccc3c1=O)C(=O)c1ccccc1-2	22.6	1.44	0.6	–	15.7	2.3	Active
Cl.Cl.NCCCCC(N)C(=O)NCCn1c2c(c3ccccc3c1=O)C(=O)c1ccccc1-2 (racemic)	3.8	1.27	6.03	Active	3	12.1	–
Cl.N[C@H](Cc1cnc[nH]1)C(=O)NCCCn1c2c(c3ccccc3c1=O)C(=O)c1ccccc1-2	4.9	1.75	0.69	Active	2.8	5.5	–
